Results taken from the RNAGym collection of RNA variant scans (doi:10.1002/anie.201605470).

B1: Osa-1-4 twister ribozyme (parent)
chain: CCGCCUAACACUGCCAAUGCCGGUCCCAAGCCCGGAUAAAAGUGGAGGGGGCGG

Variants of: B1
Assay: self-cleavage, relative activity (ratio to wild type); higher = more cleavage; co-transcriptional
In short: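 A DNA template was synthesised for a 54-nucleotide twister ribozyme from Oryza sativa, with 97 % wild-type base and 1 % of each other base at each of the 48 positions downstream of the cleavage site. The ribozyme cleaved itself co-transcriptionally during 2 h of in vitro transcription at 37 °C. Reverse transcription with a template-switching oligonucleotide, PCR amplification and deep sequencing followed, and cleavage status came from reads with or without upstream sequence. Relative activity is the fraction cleaved normalised to wild type.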

Row | Variant | self-cleavage
1 | CCGCCUAACACUGCCAAUGCCGGUCCCAAGCCUGGAUAAAAGUGGAGGGUGCGG [C33U G50U] | 0.88
2 | CCGCCUAACACUGCCAAUGCCGGUCCCAAGCCUGGAUAAAAGUGGAGGGAGCGG [C33U G50A] | 0.32
3 | CCGCCUAACACUGCCAAUGCCGGUCCCAAGCCUGGAUAAAAGUGGAGGGCGCGG [C33U G50C] | 0.53
4 | CCGCCUAACACUGCCAAUGCCGGUCCCAAGCCCAGAUAAAAGUCGAGGGGGCGG [G34A G44C] | 0.58
5 | CCGCCUAACACUGCCAAUGCCGGUCCCAAGCCCAGAUAAAAGUAGAGGGGGCGG [G34A G44A] | 0.69
6 | CCGCCUAACACUGCCAAUGCCGGUCCCAAGCCUGGAUAAAAGUUGAGGGGGCGG [C33U G44U] | 0.53
7 | CCGCCUAACACUGCCAAUGCCGGACCCAAGCCUGGAUAAAAGUGGAGGGGGCGG [C33U U24A] | 0.14
8 | CCGCCUAACACUGCCAAUGCCGGGCCCAAGCCUGGAUAAAAGUGGAGGGGGCGG [C33U U24G] | 0.03
9 | CCGCCUAACACUGCCAAUGCCGGCCCCAAGCCUGGAUAAAAGUGGAGGGGGCGG [C33U U24C] | 0.06
10 | CCGCCUAACACUGCCAACGCCGGUCCCAAGCCUGGAUAAAAGUGGAGGGGGCGG [C33U U18C] | 0.63
11 | CCGCCUAACACUGCCAAAGCCGGUCCCAAGCCUGGAUAAAAGUGGAGGGGGCGG [C33U U18A] | 0.81
12 | CCGCCUAACACUGCCAAGGCCGGUCCCAAGCCUGGAUAAAAGUGGAGGGGGCGG [C33U U18G] | 0.48
13 | CCGCCUAACACUGCCAAUGCCGGUCCCAAGCCUGGAUAAAAGUGGAGGGGGCGA [C33U G54A] | 0.57
14 | CCGCCUAACACUGCCAAUGCCGGUCCCAAGCCUGGAUAAAAGUGGAGGGGGCGC [C33U G54C] | 0.61
15 | CCGCCUAACACUGCCAAUGCCGGUCCCAAGCCUGGAUAAAAGUGGAGGGGGCGU [C33U G54U] | 0.68
16 | CCGCCUAACACUGCCAAUGCCGGUCCCAAGCCUGGAAAAAAGUGGAGGGGGCGG [C33U U37A] | 0.87
17 | CCGCCUAACACUGCCAAUGCCGGUCCCAAGCCUGGACAAAAGUGGAGGGGGCGG [C33U U37C] | 0.88
18 | CCGCCUAACACUGCCAAUGCCGGUCCCAAGCCUGGAGAAAAGUGGAGGGGGCGG [C33U U37G] | 0.9
19 | CCGCCUAACACUGCCAAUGCCGGUCCCAAGCCUGGAUAAAAGUGGACGGGGCGG [C33U G47C] | 0.07
20 | CCGCCUAACACUGCCAAUGCCGGUCCCAAGCCUGGAUAAAAGUGGAAGGGGCGG [C33U G47A] | 0.08
21 | CCGCCUAACACUGCCAAUGCCGGUCCCAAGCCUGGAUAAAAGUGGAUGGGGCGG [C33U G47U] | 0.07
22 | CCGCCUAACACUGCCAAUGCCGGUCCCAAGCCCAGAUAAAAGUGGAGGGGGCGG [G34A] | 0.86
23 | CCGCCUAACACUGCCAAUGCCGGUCCCAAGCCUGGAUAAAAGUGGAGUGGGCGG [C33U G48U] | 0.04
24 | CCGCCUAACACUGCCAAUGCCGGUCCCAAGCCUGGAUAAAAGUGGAGAGGGCGG [C33U G48A] | 0.07
25 | CCGCCUAACACUGCCAAUGCCGGUCCCAAGCCUGGAUAAAAGUGGAGCGGGCGG [C33U G48C] | 0.05

Row | Variant | self-cleavage
26 | CCGCCUAACACUGCCAAUGCCGGUCCCAAGCCUGGAUAAAAGUGAAGGGGGCGG [C33U G45A] | 0.08
27 | CCGCCUAACACUGCCAAUGCCGGUCCCAAGCCUGGAUAAAAGUGUAGGGGGCGG [C33U G45U] | 0.05
28 | CCGCCUAACACUGCCAAUGCCGGUCCCAAGCCUGGAUAAAAGUGCAGGGGGCGG [C33U G45C] | 0.06
29 | CCGCCUAACACCGCCAAUGCCGGUCCCAAGCCUGGAUAAAAGUGGAGGGGGCGG [C33U U12C] | 0.11
30 | CCGCCUAACACAGCCAAUGCCGGUCCCAAGCCUGGAUAAAAGUGGAGGGGGCGG [C33U U12A] | 0.27
31 | CCGCCUAACACGGCCAAUGCCGGUCCCAAGCCUGGAUAAAAGUGGAGGGGGCGG [C33U U12G] | 0.08
32 | CCGCCUAACACUGCCAAUGCCGGUCCCAAGCCUGGAUAAAAGUGGAGGGGGCCG [C33U G53C] | 0.07
33 | CCGCCUAACACUGCCAAUGCCGGUCCCAAGCCUGGAUAAAAGUGGAGGGGGCAG [C33U G53A] | 0.35
34 | CCGCCUAACACUGCCAAUGCCGGUCCCAAGCCUGGAUAAAAGUGGAGGGGGCUG [C33U G53U] | 0.13
35 | CCGCCUAACACUGCCAAUGCCGGUCCCAAGCCUGGAUAAAAGUGGAGGCGGCGG [C33U G49C] | 0.07
36 | CCGCCUAACACUGCCAAUGCCGGUCCCAAGCCUGGAUAAAAGUGGAGGUGGCGG [C33U G49U] | 0.08
37 | CCGCCUAACACUGCCAAUGCCGGUCCCAAGCCUGGAUAAAAGUGGAGGAGGCGG [C33U G49A] | 0.08
38 | CCGCCUAACACUGCCAAUGCCGGUCCCAAGCCUGGAUAAAAGUGGAGGGGACGG [C33U G51A] | 0.35
39 | CCGCCUAACACUGCCAAUGCCGGUCCCAAGCCUGGAUAAAAGUGGAGGGGCCGG [C33U G51C] | 0.08
40 | CCGCCUAACACUGCCAAUGCCGGUCCCAAGCCUGGAUAAAAGUGGAGGGGUCGG [C33U G51U] | 0.13
41 | CCGCCUAACACUGCCAAUGCCGGUCCCAAGCCCAGAUAAAAUUGGAGGGGGCGG [G34A G42U] | 0.05
42 | CCGCCUAACACUGCCAAUGCCGGUCCCAAGCCCAGAUAAAAAUGGAGGGGGCGG [G34A G42A] | 0.11
43 | CCGCCUAACACUGCCAAUGCCGGUCCCAAGCCCAGAUAAAACUGGAGGGGGCGG [G34A G42C] | 0.08
44 | CCGCCUAACACUGCCAAUGCCGGUCCCAAGCCCACAUAAAAGUGGAGGGGGCGG [G34A G35C] | 0.29
45 | CCGCCUAACACUGCCAAUGCCGGUCCCAAGCCCAUAUAAAAGUGGAGGGGGCGG [G34A G35U] | 0.8
46 | CCGCCUAACACUGCCAAUGCCGGUCCCAAGCCCAAAUAAAAGUGGAGGGGGCGG [G34A G35A] | 0.77
47 | CCGCCUAACACUGCCAAUGCCGGUCCCAAGCCUGGAUAAAAGGGGAGGGGGCGG [C33U U43G] | 0.09
48 | CCGCCUAACACUGCCAAUGCCGGUCCCAAGCCUGGAUAAAAGAGGAGGGGGCGG [C33U U43A] | 0.19
49 | CCGCCUAACACUGCCAAUGCCGGUCCCAAGCCUGGAUAAAAGCGGAGGGGGCGG [C33U U43C] | 0.09
